In ChEMBL document CHEMBL4038317, “Discovery of a Benzamide Derivative That Protects Pancreatic β-Cells against Endoplasmic Reticulum Stress” (J Med Chem, 2017):
Active and inactive are the calls of the source. The calls are words filed in the database; no cut-off is given here.

Assays:
[1] = system: INS1; assay: Cytoprotective activity in rat INS-1 cells assessed as protection against tunicamycin-induced ER stress-mediated reduction in cell viability after 3 days by CellTiter-Glo assay relative tunicamycin; format: functional; conditions: INS1, 72 h
Outline: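 INS-1 cells, 3×10^3 per well, were co-treated with tunicamycin 0.1 μg/mL and compound for 72 h. Viability was read as intracellular ATP by luminescence and expressed as fold of no-tunicamycin cells. EC50 and maximum activity were taken as the increase in viability versus tunicamycin alone. Triplicate wells, three independent experiments.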

[2] = system: INS1; assay: Cytoprotective activity in rat INS-1 cells assessed as protection against tunicamycin-induced ER stress-mediated reduction in cell viability after 3 days by CellTiter-Glo assay; conditions: INS1, 72 h
[3] = target: T1, Cyclic AMP-dependent transcription factor ATF-6 alpha (Rattus norvegicus) (UniProt G3V909); assay: Inhibition of tunicamycin ER stress-induced ATF6 activation in rat INS-1 cells assessed as suppression of increase in […] mRNA levels up to 10 uM after 8 hrs by qRT-PCR analysis; format: cell-based
T1 sequence (whole entry): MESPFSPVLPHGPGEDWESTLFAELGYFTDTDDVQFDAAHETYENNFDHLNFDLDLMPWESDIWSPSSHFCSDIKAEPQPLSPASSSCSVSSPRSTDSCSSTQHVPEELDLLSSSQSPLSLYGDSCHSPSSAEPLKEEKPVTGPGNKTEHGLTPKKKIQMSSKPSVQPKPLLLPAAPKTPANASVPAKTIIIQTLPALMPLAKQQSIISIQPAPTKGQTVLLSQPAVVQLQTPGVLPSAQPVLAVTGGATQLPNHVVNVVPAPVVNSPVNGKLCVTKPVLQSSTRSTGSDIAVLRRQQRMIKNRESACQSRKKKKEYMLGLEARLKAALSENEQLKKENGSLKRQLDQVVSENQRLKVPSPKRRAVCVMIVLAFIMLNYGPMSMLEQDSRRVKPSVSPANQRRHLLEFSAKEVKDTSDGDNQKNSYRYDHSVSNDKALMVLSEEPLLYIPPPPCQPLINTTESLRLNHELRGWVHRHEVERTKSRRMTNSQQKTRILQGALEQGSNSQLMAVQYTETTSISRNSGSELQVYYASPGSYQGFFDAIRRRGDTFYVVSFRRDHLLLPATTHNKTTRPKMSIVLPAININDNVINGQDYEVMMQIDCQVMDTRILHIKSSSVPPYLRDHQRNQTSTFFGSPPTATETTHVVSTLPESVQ
Outline: (§1)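 INS-1 cells, 4×10^5 per well, were exposed to tunicamycin 0.1 μg/mL with compound or DMSO for 8 h. qRT-PCR for ATF4, CHOP, Bip, GRP94, or spliced XBP1 using splicing-specific primers. Values were normalized to cyclophilin A by ΔΔCt and given as fold over untreated control. Triplicate wells, 3 independent experiments.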

[4] = target: T1, Cyclic AMP-dependent transcription factor ATF-6 alpha (Rattus norvegicus); assay: Inhibition of tunicamycin ER stress-induced ATF6 activation in rat INS-1 cells assessed as suppression of increase in Bip mRNA levels up to 10 uM after 8 hrs by qRT-PCR analysis; format: cell-based; outline: as §1
[5] = target: T2, Eukaryotic translation initiation factor 2-alpha kinase 3 (Rattus norvegicus) (UniProt Q9Z1Z1); assay: Inhibition of tunicamycin ER stress-induced PERK activation in rat INS-1 cells assessed as suppression of tunicamycin-induced increase in CHOP protein levels up to 10 uM after 8 hrs by Western blot analysis; format: cell-based
T2 sequence (whole entry): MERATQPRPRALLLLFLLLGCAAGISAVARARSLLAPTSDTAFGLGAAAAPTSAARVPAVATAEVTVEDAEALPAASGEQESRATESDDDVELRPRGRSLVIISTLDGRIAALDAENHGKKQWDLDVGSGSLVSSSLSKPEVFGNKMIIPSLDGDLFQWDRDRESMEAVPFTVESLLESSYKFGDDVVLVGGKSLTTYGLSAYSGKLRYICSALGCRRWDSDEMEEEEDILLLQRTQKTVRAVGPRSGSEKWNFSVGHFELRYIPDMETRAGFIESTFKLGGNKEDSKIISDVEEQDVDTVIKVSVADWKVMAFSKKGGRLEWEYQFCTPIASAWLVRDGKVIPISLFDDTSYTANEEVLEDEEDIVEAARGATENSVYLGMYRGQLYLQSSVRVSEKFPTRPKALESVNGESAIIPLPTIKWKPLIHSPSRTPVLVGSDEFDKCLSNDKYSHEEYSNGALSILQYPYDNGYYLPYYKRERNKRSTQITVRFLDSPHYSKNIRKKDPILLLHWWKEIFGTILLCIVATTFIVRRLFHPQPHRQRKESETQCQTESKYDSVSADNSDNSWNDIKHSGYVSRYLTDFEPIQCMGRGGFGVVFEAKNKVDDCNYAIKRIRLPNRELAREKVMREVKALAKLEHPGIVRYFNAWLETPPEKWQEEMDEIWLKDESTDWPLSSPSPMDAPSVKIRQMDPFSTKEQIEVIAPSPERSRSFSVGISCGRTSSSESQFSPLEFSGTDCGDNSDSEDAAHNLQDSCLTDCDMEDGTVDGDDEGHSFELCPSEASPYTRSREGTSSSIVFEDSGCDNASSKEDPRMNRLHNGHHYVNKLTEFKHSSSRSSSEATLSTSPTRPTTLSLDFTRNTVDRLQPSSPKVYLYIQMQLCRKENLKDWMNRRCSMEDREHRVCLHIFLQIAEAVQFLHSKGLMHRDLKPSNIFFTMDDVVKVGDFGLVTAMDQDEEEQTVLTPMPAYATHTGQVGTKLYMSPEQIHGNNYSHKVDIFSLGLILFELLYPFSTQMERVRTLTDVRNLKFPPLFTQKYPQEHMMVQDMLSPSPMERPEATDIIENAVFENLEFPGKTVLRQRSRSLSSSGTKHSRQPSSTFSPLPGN
Outline: (§2)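 INS-1 cells were exposed to tunicamycin 0.1 μg/mL with compound or DMSO for 8 h. Lysates were immunoblotted for ATF4 and CHOP (1:1000). Bands were quantified by densitometry and normalized to α-tubulin; 3 independent experiments.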

[6] = target: T2, Eukaryotic translation initiation factor 2-alpha kinase 3 (Rattus norvegicus); assay: Inhibition of tunicamycin ER stress-induced PERK activation in rat INS-1 cells assessed as suppression of tunicamycin-induced increase in ATF4 protein levels up to 10 uM after 8 hrs by Western blot analysis; format: cell-based; outline: as §2

Row | Compound | Emax [1] | EC50 [2] | also measured
1 | O=C(NCc1cccc(Br)c1)c1ccc2c(c1)OCCO2 | 69% | 5.5 µM | 
2 | O=C(NCc1cccc(Cl)c1)c1ccc2c(c1)OCCO2 | 57% | 9.5 µM | 
3 | CC(C)Sc1ccccc1C(=O)NCCc1ccccc1 | 30% | > 30 µM | 
4 | O=C(NCc1ccccc1Cl)c1cccc(CN2CCCCC2)c1 | 93% | 2.04 µM | 
5 | O=C(NCc1cccc(Cl)c1)c1ccc(CN2CCCCC2)cc1 | 80% | 2.2 µM | 
6 | O=C(NCCc1cccc(Cl)c1)c1ccc2c(c1)OCO2 | 41% | 25 µM | 
7 | C#CCOc1ccc(C(=O)NCCc2ccccc2)cc1 | 54% | > 30 µM | 
8 | O=C(NCc1ccccc1Cl)c1ccc(CN2CCCCC2)cc1 | 87% | 13 µM | 
9 | O=C(NCCc1ccc(Cl)cc1)c1ccc(CN2CCCCC2)cc1 | 82% | 21 µM | 
10 | O=C(NCc1ccccc1Br)c1ccc2c(c1)OCCO2 | 38% | 25 µM | 
11 | COc1ccc(CCNC(=O)c2ccc3c(c2)OCCO3)cc1 | 26% | > 30 µM | 
12 | O=C(NCCc1ccc(F)cc1)c1ccc2c(c1)OCCO2 | 50% | 21 µM | 
13 | O=C(NCc1ccccc1Cl)c1ccc2c(c1)OCCO2 | 43% | 25 µM | 
14 | O=C(NCc1cccc(Br)c1)c1ccc(CN2CCCCC2)cc1 | 81% | 4.9 µM | 
15 | O=C(NCCc1ccccc1)c1cc(F)c(F)c(F)c1F | < 0% |  | 
16 | COc1cccc(CNC(=O)c2cccc(CN3CCCCC3)c2)c1 | 92% | 0.96 µM | 
17 | O=C(NCc1ccccc1)c1cccc(CN2CCCCC2)c1 | 95% | 0.35 µM | 
18 | COc1ccc(C(=O)NCCc2ccccc2)cc1C | 56% | 15 µM | 
19 | CS(=O)(=O)Nc1cccc(C(=O)NCCc2ccccc2)c1 | 24% | 25 µM | 
20 | COc1ccc(CNC(=O)c2cccc(CN3CCCCC3)c2)cc1 | 93% | 1.12 µM | 
21 | O=C(NCc1ccc(Cl)cc1)c1ccccc1CN1CCCCC1 | 73% | 6.9 µM | 
22 | O=C(NCc1ccc(Cl)cc1)c1ccc(CN2CCCCC2)cc1 | 77% | 9.5 µM | 
23 | O=C(NCCc1ccccc1)c1ccc(CN2CCCC2)cc1 | 31% | 11 µM | 

Row | Compound | Emax [1] | EC50 [2] | also measured
24 | CCOc1cccc(C(=O)NCCc2ccccc2)c1 | 49% | 26 µM | 
25 | O=C(NCCc1ccccc1)c1ccc(F)c(F)c1F | 23% | 9.9 µM | 
26 | O=C(NCc1ccc(Cl)c(Cl)c1)c1ccc(CN2CCCCC2)cc1 | 78% | 1.8 µM | 
27 | O=C(NCCc1cccc(Cl)c1)c1ccc2c(c1)OCCO2 | 42% | 21 µM | 
28 | O=C(NCc1ccc(Cl)c(Cl)c1)c1ccc2c(c1)OCCO2 | 68% | 3.6 µM | 
29 | O=C(NCCc1ccc(Cl)cc1)c1ccc2c(c1)OCCO2 | 51% | 15 µM | 
30 | CN(C)S(=O)(=O)c1ccc(C(=O)NCCc2ccccc2)cc1 | 37% | 19 µM | 
31 | COc1ccc(C(=O)NCCc2cccc(Cl)c2)cc1OC | 46% | 24 µM | 
32 | O=C(NCCc1ccccc1)c1ccc(CN2CCCCC2)cc1 | 87% | 21 µM | 
33 | O=C(NCCc1ccccc1)c1ccc2c(c1)OCCO2 | 47% | 19 µM | 
34 | COc1ccccc1CCNC(=O)c1ccc2c(c1)OCCO2 | 29% | > 30 µM | 
35 | O=C(NCc1ccc(Cl)cc1)c1cccc(CN2CCCCC2)c1 | 93% | 0.24 µM | 
36 | COc1ccc(CCNC(=O)c2ccc3c(c2)OCCO3)cc1OC | 5% | > 30 µM | inhibition [3]: inactive; inhibition [4]: inactive; inhibition [5]: inactive; inhibition [6]: inactive
37 | O=C(NCCc1ccccc1)c1cccc([N+](=O)[O-])c1 | < 0% |  | 
38 | Cc1ccc(C(=O)NCCc2ccccc2)cc1 | 25% | 20 µM | 
39 | Nc1cccc(C(=O)NCCc2ccccc2)c1 | < 0% |  | 
40 | O=C(NCCc1ccccc1)c1ccc(Cl)c(Cl)c1 | 42% | 17 µM | 
41 | O=C(NCc1cccc(Cl)c1)c1cccc(CN2CCCCC2)c1 | 90% | 0.41 µM | 
42 | O=C(NCCc1ccccc1)c1cccc(F)c1 | < 0% |  | 
43 | Cc1ccccc1C(=O)NCCc1ccccc1 | 6% |  | 
44 | O=C(NCc1ccc(Cl)cc1)c1ccc2c(c1)OCCO2 | 69% | 2.8 µM | 
45 | O=C(NCc1cccc(C(F)(F)F)c1)c1cccc(CN2CCCCC2)c1 | 91% | 0.25 µM | 
46 | O=C(NCCc1ccc(Cl)c(Cl)c1)c1ccc(CN2CCCCC2)cc1 | 71% | 24 µM | 
